Laboratory results: ChEMBL document CHEMBL4152210, “Design, synthesis, anti-lung cancer activity, and chemosensitization of tumor-selective MCACs based on ROS-mediated JNK pathway activation and NF-κB pathway inhibition” (Eur J Med Chem, 2018)
The source made the active and inactive calls. The calls are words filed in the database; no cut-off is given here.

What was measured:
A549 [1] = assay: Induction of ROS generation in human A549 cells at 10 uM preincubated with NAC for 1 hr followed by compound addition and measured after 9 hrs by DCFDA staining based flow cytometric analysis; type: functional, cell-based
Summary of the method: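 A549 (6 × 10^5 per 60 mm dish) exposed to 10 µM over a time course up to 12 h, or at 1, 5 or 10 µM for 9 h. Optional NAC (5 mM) pretreatment for 1 h before 10 µM for 9 h. Cells loaded with DCF-DA (10 µM) for 30 min at 37 °C in the dark, washed, and read by flow cytometry.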

A549 [2] = assay: Anticlonogenic activity against human A549 cells assessed as inhibition of clonogenic growth at 1 uM incubated for 2 days followed by replacement of growth media and measured after 8 days by crystal violet staining-based assay relative to control; type: functional
Summary of the method: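 A549 seeded at 1000 cells per well in 6-well plates, exposed to drug alone or combined with cisplatin or 5-Fu over a concentration series. Drug-containing medium replaced after 2 days. After a further 8 days, fixed with 1% methanol/1% formaldehyde and stained with 0.5% crystal violet. Percent inhibition at each concentration calculated relative to control.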

A549 [3] = assay: Cell cycle arrest in human A549 cells assessed as increase in accumulation at G2/M phase after 10 hrs by propidium iodide staining based flow cytometric analysis; type: functional
Summary of the method: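 A549 (6 × 10^5 per 60 mm dish, overnight) treated at 1, 5 or 10 µM for 10 h, with BMS345541 (20 µM) as positive control. Trypsinized, fixed in ice-cold 70% ethanol at −20 °C for 30 min, treated with RNase A, stained with 50 µg/mL PI, analysed by flow cytometry.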

For `COc1cc(/C=C2\CN(C)C/C(=C\c3cc(OC)c(OC)c(OC)c3)C2=O)cc(OC)c1OC`, the Activity (A549 [1]) was “inactive”, the inhibition at 1 µM (A549 [2]) was 44% and the Activity (A549 [3]) was “Dose-dependent effect”.
